Source: ChEMBL document CHEMBL4513216, “Probing the Open Global Health Chemical Diversity Library for Multistage-Active Starting Points for Next-Generation Antimalarials” (ACS Infect Dis, 2020)

Test: Toxicity liver stage against HepG2, at 10uM
Type: cell-based
Set-up: test concentration 10 uM, cell line HepG2-A16-CD81EGFP
Conditions: human, HepG2-A16-CD81EGFP cells; read-out: INHIBITION
Method in brief: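 Uninfected HepG2-A16-CD81EGFP cells, 3 × 10^3 per well, 1536-well, plated on prespotted compound at 10 μM final, parasite-free screening media added to match infected plates; puromycin 10 μM positive, DMSO 0.5% negative; run in parallel with 48 h PbLuc assay at 37 °C, 5% CO2; viability by CellTiter-Glo luminescence, normalized to controls.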
With `Cc1ccc2oc([C@H]3CCN(Cc4ccccc4)C3)nc2c1` the cytotoxicity at 10 µM was -6.75%.
Work on `O=C(NC[C@H]1OC[C@@H](NC2CCOCC2)[C@@H]1O)c1cccs1` yielded a cytotoxicity at 10 µM of -1.6%.
Work on `Cc1noc([C@@H]2C[C@H](NC(=O)NC3CCCCC3)CN2C)n1` yielded a cytotoxicity at 10 µM of 3.23%.
In the case of `CCNC(=O)N1C[C@@H]2OCC(=O)N(C(C)C)[C@@H]2C1`, the cytotoxicity at 10 µM is reported as -0.155%.
With `COc1ccc(CN2C[C@@H]3CN(CCO)C[C@@H]3C2=O)cc1` the cytotoxicity at 10 µM was 9.27%.
Compound `CN1CCN(C(=O)c2n[nH]c3c2CN(C2CCOC2)CC3)CC1` (stereo not given) has a cytotoxicity at 10 µM of 1.52%.
`O=C(c1ccc[nH]1)N1CCOCC2(C1)CN(c1ccccc1)C(=O)CO2` (stereo not given) gave a cytotoxicity at 10 µM of -1.05%.
`COC(=O)CCC(=O)N1CCC2(CN(Cc3ccccc3F)C2)C1` gave a cytotoxicity at 10 µM of 5.58%.
With `O=C(c1cnccn1)N1CCN(Cc2ccncc2)c2ncccc2C1` the cytotoxicity at 10 µM was -2.72%.
With `O=C(N[C@@H]1CN(Cc2ccsc2)[C@@H]2CCCO[C@@H]21)C1CC1` the cytotoxicity at 10 µM was -5.47%.
Compound `O=C(NCc1ccco1)[C@@]12CCO[C@@H]1CCN(CCN1CCCC1)C2` has a cytotoxicity at 10 µM of -3.47%.
Compound `Cc1cc(-c2cc(N)c(=O)n(CC(=O)N3CCCC(C)C3)n2)c(C)o1` (stereo not given) has a cytotoxicity at 10 µM of 4.62%.
`CCS(=O)(=O)N1CCC(c2nc(C)c(C)c(N3CCCC3)n2)CC1` gave a cytotoxicity at 10 µM of 1.27%.
Compound `CC(C#N)NS(=O)(=O)c1cccc(C(C)C)c1` (stereo not given) has a cytotoxicity at 10 µM of 0.846%.
`COC(C)C(=O)NS(=O)(=O)c1cccc2cc(C)cnc12` (stereo not given) showed a cytotoxicity at 10 µM of -6.55%.
With `CC1CCCN(Cc2ccc(CNC(=O)NCc3ccncc3)cc2)C1` (stereo not given) the cytotoxicity at 10 µM was 4.64%.
Work on `CCOCCCNC(=O)c1cc(Br)c2c(c1)OCCO2` yielded a cytotoxicity at 10 µM of -2.21%.
For `COc1ncccc1CNC(=O)CN1CCCCCC1=O`, the cytotoxicity at 10 µM was -10.4%.
For `Cc1ccc(CCCC(=O)N(C)CCN2CCOCC2)cc1`, the cytotoxicity at 10 µM was -2.75%.
Compound `N#CC1(NC(=O)CNCCn2cccn2)CCCCC1` has a cytotoxicity at 10 µM of -7.5%.
In the case of `Cc1ncc(CN(C)C(=O)Nc2ccc(CN3CCOC3=O)cc2)s1`, the cytotoxicity at 10 µM is reported as -2.97%.
With `O=S(=O)(NC(CO)Cc1c[nH]c2ccccc12)c1cncc(F)c1` (stereo not given) the cytotoxicity at 10 µM was 12%.
`Cc1ccc(NS(=O)(=O)c2cnn(-c3ccccc3)c2)c(C(=O)O)c1` gave a cytotoxicity at 10 µM of -3.11%.
`CC(C)N(Cc1ccc(C#N)cc1)Cc1nnsc1Cl` showed a cytotoxicity at 10 µM of 12.6%.
In the case of `COc1cc2c(cc1OC)S(=O)(=O)N(Cc1cccc(C)c1)C2=O`, the cytotoxicity at 10 µM is reported as 5.98%.
`CCOc1cc(CNC(=O)c2cc(-c3ccccn3)no2)ccn1` showed a cytotoxicity at 10 µM of 1.63%.
For `Cc1nc(C2CCCC2)sc1C(N)=O`, the cytotoxicity at 10 µM was -5.03%.
For `Cc1cn2nc(N3CCCC3C(=O)N3CCOCC3)sc2n1` (stereo not given), the cytotoxicity at 10 µM was -3%.
With `CC(C)c1cc(CNC(=O)Nc2cc(F)cc(N3CCCC3)c2)on1` the cytotoxicity at 10 µM was 1.57%.
With `CC(=O)NC1(C(=O)N(C)Cc2c(C)noc2C)CCCCC1` the cytotoxicity at 10 µM was 14.4%.
Work on `Cc1ccc(-c2n[nH]cc2CNCC2CCc3nnc(C)n3C2)cc1` (stereo not given) yielded a cytotoxicity at 10 µM of -8.35%.
In the case of `N#Cc1ccc(F)c(CNC(=O)NCCC(=O)NC2CCCC2)c1`, the cytotoxicity at 10 µM is reported as -5.95%.
With `CN(C)CCN(Cc1cccc(C(F)(F)F)c1)C(=O)c1cc[nH]n1` the cytotoxicity at 10 µM was 1.39%.
In the case of `CC(O)c1cccc(N2CCC3(CCC(=O)N(CC(N)=O)C3)CC2)n1` (stereo not given), the cytotoxicity at 10 µM is reported as -2.55%.
Compound `O=C(c1ccc(Cn2cnnn2)cc1)N1CC[C@H](CO)[C@H](O)C1` has a cytotoxicity at 10 µM of 0.529%.
`CCn1nc(C)c(CCNC(=O)c2cccc(NCC(=O)O)c2)c1C` gave a cytotoxicity at 10 µM of 15.2%.
Work on `Cc1nc2ncccn2c1C(=O)N1CCc2[nH]cnc2C1` yielded a cytotoxicity at 10 µM of 7.94%.
For `CN(C)C[C@@H]1CN(C2CCN(c3ccccc3Cl)CC2)C[C@@H]1CO`, the cytotoxicity at 10 µM was -10.1%.
In the case of `COc1cc(-c2nc(CN(CCO)CCO)c(C)o2)ccc1F`, the cytotoxicity at 10 µM is reported as -10.2%.
Work on `O=S(=O)(NCc1ccccc1)NCc1nc(-c2ccncc2)n[nH]1` yielded a cytotoxicity at 10 µM of 14.3%.
Work on `CC(C)CN1CCCC1c1ccc(C(=O)Nc2cc[nH]n2)s1` (stereo not given) yielded a cytotoxicity at 10 µM of 10.3%.
With `COCCN(Cc1cnn(C)c1)C(=O)C1COc2c(cccc2OC)C1` (stereo not given) the cytotoxicity at 10 µM was -11.9%.
`CC(C)c1nc(C(=O)N2CCCC(N)CC2)cs1` (stereo not given) gave a cytotoxicity at 10 µM of -2.56%.
For `CCN(C)C[C@@H]1CN(Cc2cccc(O)c2)C[C@@H]1CO`, the cytotoxicity at 10 µM was -1.13%.
`CCc1nc(C)c(-c2nccn2CC2CCN(C3CCCC3)CC2)[nH]1` gave a cytotoxicity at 10 µM of 3.98%.
In the case of `Nc1nc2c(c(N3CCC(CN4CCCC4=O)CC3)n1)CCNCC2`, the cytotoxicity at 10 µM is reported as -3.95%.
Work on `COCCNc1nc2c(c(NCC3CCOC3)n1)CCNCC2` (stereo not given) yielded a cytotoxicity at 10 µM of -2.85%.
Work on `O=C(C1CC(=O)N(C2CCCC2)C1)N1CCN(CCn2cccc2)CC1` (stereo not given) yielded a cytotoxicity at 10 µM of 12.8%.
`CCc1nc(C2CCCN2CC(=O)Nc2cc(C)on2)no1` (stereo not given) showed a cytotoxicity at 10 µM of -3.08%.
Work on `CCc1nnc(CN2CCCCC2Cn2nc(C)nc2C)o1` (stereo not given) yielded a cytotoxicity at 10 µM of -2.4%.
With `CC1CCN(CCNC(=O)C(C)n2cncn2)CC1` (stereo not given) the cytotoxicity at 10 µM was -9.12%.
Compound `Cc1ccoc1C(=O)NC1CCN(CC(=O)N(C)c2ccccc2)CC1` has a cytotoxicity at 10 µM of -2.93%.
With `CC(c1nc(C(C)(C)C)no1)N1CCN(Cc2ccco2)CC1` (stereo not given) the cytotoxicity at 10 µM was -5.02%.
With `CN(C)c1cc(C(=O)N2CCCC2c2cnn(C)c2)ccn1` (stereo not given) the cytotoxicity at 10 µM was -1.39%.
Compound `CCCN(CC)c1ccc(C(=O)N2CCCC2c2cnn(C)c2)cn1` (stereo not given) has a cytotoxicity at 10 µM of -6.75%.
With `CN(C)S(=O)(=O)c1ccc(CN2CCCC2c2cccs2)o1` (stereo not given) the cytotoxicity at 10 µM was -3.31%.
In the case of `Cn1cc(C2CCCN2C(=O)c2ccc(NC3CC3)nc2)cn1` (stereo not given), the cytotoxicity at 10 µM is reported as -14.4%.
For `CCc1nnc2n1CCN(CC(O)c1ccc3c(c1)OCCO3)C2` (stereo not given), the cytotoxicity at 10 µM was -7.3%.
For `Cc1ccccc1OCCCC(=O)NCC1CN(C)CCO1` (stereo not given), the cytotoxicity at 10 µM was -8.69%.
With `Cc1cnn(CC2CCCN2Cc2cc(C)no2)c1` (stereo not given) the cytotoxicity at 10 µM was -1.66%.
With `CCCc1noc(CN2CCC(C(=O)Nc3cnn(CC)c3)CC2)n1` the cytotoxicity at 10 µM was -0.988%.
For `CCOc1ncccc1CNCc1c(C(C)C)nn(C)c1N(C)C`, the cytotoxicity at 10 µM was -8.19%.
With `CCN(C(=O)CN(C)C(c1cccc(F)c1)c1ccccn1)C1CC1` (stereo not given) the cytotoxicity at 10 µM was -8.65%.
Work on `Cc1ccc(CNC(=O)CN2C=Nc3ccccc3S2(=O)=O)s1` yielded a cytotoxicity at 10 µM of 0.347%.
`Cc1ccc(CC(=O)N2CSCC2C(=O)N(C)Cc2ccco2)o1` (stereo not given) gave a cytotoxicity at 10 µM of -4.32%.
`CC(NC(=O)c1ccc2c(c1)OCC(=O)N2)c1ccccc1F` (stereo not given) showed a cytotoxicity at 10 µM of -4.42%.
For `CC(=O)Nc1nc(C(=O)N2CCCC(c3cc(C)[nH]n3)C2)cs1` (stereo not given), the cytotoxicity at 10 µM was -8.85%.
Compound `Cc1ccc(N2CCCN(C(=O)C(C(C)C)n3cncn3)CC2)nn1` (stereo not given) has a cytotoxicity at 10 µM of -5.99%.
`O=C(c1cccc(Cn2ccnc2)c1)N1CCCC(n2ccnc2)C1` (stereo not given) showed a cytotoxicity at 10 µM of -6.61%.
In the case of `Cc1ccc(C(=O)N2CCN(Cc3nc(C(C)C)no3)CC2)c(=O)[nH]1`, the cytotoxicity at 10 µM is reported as -7.67%.
For `Cn1cc(C2CCCN2C(=O)CCCOc2ccc(F)cc2F)cn1` (stereo not given), the cytotoxicity at 10 µM was -7.54%.
For `N#Cc1cc(NS(=O)(=O)c2ccc(C(=O)O)cc2F)ccc1F`, the cytotoxicity at 10 µM was -10.9%.
With `Cc1cccc(NC(=O)NCCCn2nc3ccccn3c2=O)c1C` the cytotoxicity at 10 µM was -6.73%.
In the case of `O=C(c1cc2cc(F)ccc2[nH]1)N1CCC(Nc2cccnn2)CC1`, the cytotoxicity at 10 µM is reported as -5.97%.
With `CC(c1cccc(S(N)(=O)=O)c1)N(C)CCOc1ccccc1` (stereo not given) the cytotoxicity at 10 µM was -3.83%.
`CC(Cn1cncc1-c1cnn(Cc2ccccc2)c1)N1CCCCC1` (stereo not given) gave a cytotoxicity at 10 µM of 6.58%.
Compound `Cc1cc(C(=O)N2CCC3(C2)CN(c2cccnc2)C(=O)CN3C)[nH]n1` (stereo not given) has a cytotoxicity at 10 µM of 5.2%.
For `COc1ccc(CN2C[C@H]3CN(Cc4ccncc4)C(=O)[C@H]3C2)cc1`, the cytotoxicity at 10 µM was 4.35%.
In the case of `CSc1nccc(N2C[C@H]3CC[C@@H](C2)N(CC2CCC2)C3=O)n1`, the cytotoxicity at 10 µM is reported as 1.88%.
For `CC1CCCN(S(=O)(=O)NCCNC(=O)c2ncccc2O)C1` (stereo not given), the cytotoxicity at 10 µM was 3.07%.
